A selection: hits, their analogues and other compounds. The true share with any hit is near 1.8%.
UBC9 SUMO inh: SUMOylation inhibition | 0.36% of 290,000 active | HTRF SUMOylation assay, SAE1/SAE2 + UBC9, in vitro | AID 2006 | inhibition, % at 35 µM; in the data active = inhibition above about 50%, passing the limit was not always enough
Target sequence (P63279 whole entry, looked up): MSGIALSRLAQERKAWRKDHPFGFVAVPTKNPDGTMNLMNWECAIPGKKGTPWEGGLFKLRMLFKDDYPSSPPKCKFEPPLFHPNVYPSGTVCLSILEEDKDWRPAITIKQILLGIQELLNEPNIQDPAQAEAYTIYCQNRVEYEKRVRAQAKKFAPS
Rpn11 inh: inhibitors of human proteasome Rpn11; O00487; human 26S proteasome, Ub4-pepOG fluorescence polarization; 20S core pre-blocked with epoxomicin; calls only at 20 µM; 0.59% of 360,000 active;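 active = inhibition at 20 µM, scaled to each plate's controls, above about 33%, limit read from the data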
TPT1 inhibitor: blocks Candida albicans tRNA 2'-phosphotransferase; recombinant caTPT1, FP RNA substrate dephosphorylation; inhibition, % at 5 µM; 0.81% of 300,000 active; AID 1962;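 active = inhibition above the mean of all tested compounds plus 3 SD, set per screening campaign, cut at about 24% in these data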;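 note: plate controls were DMSO alone for no effect and ferristatin control at 100 nM for full effect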
HNF4A DNA FP: change in binding of human HNF4 alpha to DNA; HNF4a-FITC DNA binding, fluorescence polarization, 1 h; 0.3% of 360,000 active; P41235; activity change, % at 10 µM; in the data active = activity change above about 30%, passing the limit was not always enough
SENP1 inh: SENP1 (human) catalytic domain inhibition; Q9P0U3; recombinant SENP1 catalytic domain, CyPet-SUMO1-YPet FRET cleavage; 0.21% of 360,000 active; inhibition, % at 10 µM;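 active = inhibition at least 30% at 10 µM, raw YFP signal under a set limit, fluorescence ratio 0.5 to 1.5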;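 note: 0% = enzyme with DMSO and 100% = no enzyme wells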
Target sequence (Q9P0U3 419-644 limits assumed): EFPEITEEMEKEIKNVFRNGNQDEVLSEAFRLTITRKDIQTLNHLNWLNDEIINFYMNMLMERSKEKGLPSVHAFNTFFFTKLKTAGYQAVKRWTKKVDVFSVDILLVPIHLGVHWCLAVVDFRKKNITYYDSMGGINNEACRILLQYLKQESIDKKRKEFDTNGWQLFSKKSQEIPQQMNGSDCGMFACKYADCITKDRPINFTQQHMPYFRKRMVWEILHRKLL
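Test system: human SENP1 catalytic domain; medium: Tris pH 8 buffer plus EDTA, NaCl, BME, BSA, NP40, catalase; incubation: 50 min reaction at room temperature; technique: FRET, CFP and YFP emission; controls: no-enzyme low control and enzyme-plus-DMSO high control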
CSN inh: inhibitors of human CSN-mediated cullin deneddylation; Purified CSN, SCF-Nedd8-OG deneddylation, fluorescence polarization; AID 651999; 0.38% of 360,000 active; inhibition, % at 12.5 µM;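 active = pattern-corrected inhibition above about 35%, with an unprinted fluorescence ratio check between 0.5 and 1.5, limit read from the data, passing the limit was not always enough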;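 note: 0% = enzyme with substrate and 100% = substrate without enzyme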
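Assay system: Purified human Csn5 enzyme expressed in HEK293T cells | Amount: Enzyme 0.24 nM | Measured by: Fluorescence polarization readout | Medium: Tris/NaCl/DTT buffer, pH 7.5 | Compound dosing: One concentration, 12.5 µM, 0.25% DMSO | Times: 90 min incubation of compound, enzyme and substrate at room temperature | Control set: no-enzyme wells high, enzyme-with-substrate wells low | Read-out: % inhibition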
Rpn11 inh conf: Rpn11 inhibition confirmation, single concentration. shares compounds with Rpn11 inh. purified human 26S proteasome, Ub4-pepOG fluorescence polarization; proteasome pretreated with epoxomicin. inhibition, % at 20 µM. 29% of 1,900 active. AID 602318
MMP-2 counter: counter-screen for RPN11 inhibitors: inhibition of human MMP-2. shares compounds with Rpn11 inh. recombinant MMP-2, FRET peptide cleavage fluorescence. inhibition, % at 20 µM. 4% of 1,900 active. AID 602330;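 note: human MMP-2 activated beforehand with APMA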
Thrombin FP: counter-screen for RPN11 inhibitors: inhibition of bovine thrombin. shares compounds with Rpn11 inh. inhibition, % at 20 µM. bovine thrombin cleavage of Ub4-pepOG, fluorescence polarization. 13% of 1,900 active;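 active = mean inhibition at least 40% at 20 µM, or signal 3 deviations below plate average, so some actives read negative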;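 note: plate controls were thrombin with DMSO for no effect and buffer wells lacking thrombin for full effect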
* marks the source's active call; other numbers are inactive results. Cut-off read from the data, not from the text of the source, unless noted: active = inhibition above about 40%; inactive = the rest.

COc1ccc(/C=C2/SC(=S)N(Cc3ccccc3)C2=O)cc1O was read as UBC9 SUMO inh -13, Rpn11 inh inactive, HNF4A DNA FP 4, SENP1 inh -86 and CSN inh 0.
Cc1cccc2cc(C#N)c(SCC(=O)N3CC(=O)Nc4ccccc43)nc12 was read as UBC9 SUMO inh -39, Rpn11 inh inactive, TPT1 inhibitor 12, HNF4A DNA FP 8, SENP1 inh -9 and CSN inh 10.
`O=C(CN1CCN(C(=O)c2ccccc2)CC1)Nc1cc(S(=O)(=O)N2CCCC2)ccc1Cl` gave Rpn11 inh inactive, HNF4A DNA FP 0, SENP1 inh -3 and CSN inh 0.
Screening Cn1ccc2c(N3c4ccccc4CCc4ccccc43)cc3c(c21)C1CCC3O1 (stereo not given) returned Rpn11 inh active, HNF4A DNA FP 29, SENP1 inh -31, CSN inh 16, Rpn11 inh conf 7, MMP-2 counter -40 and Thrombin FP -6.
`COc1ccc(-n2c(N)c(C(=O)Nc3c(C)n(C)n(-c4ccccc4)c3=O)c3nc4ccccc4nc32)cc1` gave UBC9 SUMO inh 26, Rpn11 inh active, TPT1 inhibitor -6, HNF4A DNA FP 0, SENP1 inh -25, CSN inh 33, Rpn11 inh conf 7, MMP-2 counter -45 and Thrombin FP 1.
`O=C(COC(=O)c1cc2ccccc2cc1O)NC(=O)NCc1ccco1` gave UBC9 SUMO inh 3, Rpn11 inh active, TPT1 inhibitor 2, HNF4A DNA FP -5, SENP1 inh 1, CSN inh 8, Rpn11 inh conf 8, MMP-2 counter -14 and Thrombin FP 3.
Screening CCOC(=O)C1=C(c2ccccc2)NC(=S)NC1C (stereo not given) returned UBC9 SUMO inh 7, Rpn11 inh active, TPT1 inhibitor -3, HNF4A DNA FP 3, SENP1 inh 2, CSN inh 4, Rpn11 inh conf -14, MMP-2 counter -39 and Thrombin FP -26.
`COc1cc(/C=C2\C=CC(=O)O2)cc(OC)c1` gave UBC9 SUMO inh 12, Rpn11 inh active, TPT1 inhibitor 24, HNF4A DNA FP 22, SENP1 inh -61, CSN inh 14, Rpn11 inh conf 22, MMP-2 counter -4 and Thrombin FP 9.
For CCOC(=O)CN(C(=O)COc1nc(C)cc(C)c1C#N)c1ccc(F)cc1 the results were UBC9 SUMO inh -6, Rpn11 inh inactive, TPT1 inhibitor -2, HNF4A DNA FP 4, SENP1 inh -1 and CSN inh 1.
For C#CCn1c(=NC(=O)c2cccs2)sc2cccc(OC)c21 the results were UBC9 SUMO inh 26, Rpn11 inh active, TPT1 inhibitor -2, HNF4A DNA FP 12, SENP1 inh -8, CSN inh -2, Rpn11 inh conf 50*, MMP-2 counter 7 and Thrombin FP -9.
For CC(C)(C)Nc1cccccc1=O the results were UBC9 SUMO inh 4, Rpn11 inh active, TPT1 inhibitor -4, HNF4A DNA FP 9, SENP1 inh 0, CSN inh 2, Rpn11 inh conf 3, MMP-2 counter -14 and Thrombin FP -1.
O=C1N(Cc2cccc(Cl)c2)C[C@@H]2C[C@@H](c3cccc4ncccc34)N3CCC[C@@]123 was read as UBC9 SUMO inh -7, Rpn11 inh inactive, TPT1 inhibitor 0, HNF4A DNA FP 0, SENP1 inh -2 and CSN inh -3.
CC1=CN2C(=N)/C(=C/c3ccco3)C(=O)N=C2S1 was read as UBC9 SUMO inh 3, Rpn11 inh inactive, TPT1 inhibitor 1, HNF4A DNA FP 1, SENP1 inh -2 and CSN inh -2.
